ChEMBL document CHEMBL1124076, “125I-labeled 8-phenylxanthine derivatives: antagonist radioligands for adenosine A1 receptors” (J Med Chem, 1988)

Tests used:
Adenosine receptor A1 [1] = target: T1, Adenosine receptor A1 (Bos taurus, UniProt P28190); experiment: Displacement of [125-I]-labeled aminobenzyl adenosine binding to adenosine A1 receptor of bovine brain membranes; type: cell membranes
T1 sequence (P28190 whole entry): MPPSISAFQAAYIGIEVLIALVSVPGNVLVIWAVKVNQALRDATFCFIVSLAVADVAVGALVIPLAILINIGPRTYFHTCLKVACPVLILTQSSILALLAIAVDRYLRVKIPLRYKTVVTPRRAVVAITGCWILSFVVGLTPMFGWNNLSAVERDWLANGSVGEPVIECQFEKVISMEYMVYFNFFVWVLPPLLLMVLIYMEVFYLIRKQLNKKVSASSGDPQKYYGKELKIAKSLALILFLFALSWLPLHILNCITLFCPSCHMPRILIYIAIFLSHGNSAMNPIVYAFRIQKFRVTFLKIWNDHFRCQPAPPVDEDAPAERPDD
How it was run: (§1)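 Bovine cerebral cortex membranes, pretreated with EDTA, at 0.5 mg protein/mL in 10 mM HEPES, 1 mM EDTA, 0.1 mM benzamidine, pH 7.4. Incubated 2-3 h at 21 °C, then filtered and washed with ice-cold 10 mM Tris-HCl pH 7.4. Nonspecific binding by 100 μM PIA, 1 mM theophylline or 1 μM IIIa.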

Adenosine A2 receptor = Adenosine A2 receptor (Homo sapiens, UniProt P29275+P29274); experiment: Inhibition of NECA binding to adenosine A2 receptor mediates reduced adenylate cyclase activity in human platelets
Adenosine receptor A1 [2] = target: T1, Adenosine receptor A1; experiment: Binding affinity for adenosine A1 receptor as inhibition of [125-I]-labeled aminobenzyl adenosine binding to bovine brain membranes; type: cell membranes; how it was run: as §1
Adenosine receptor A1 [3] = target: T1, Adenosine receptor A1; experiment: Binding affinity for adenosine A1 receptor using [125-I]-labeled aminobenzyl adenosine in bovine brain membranes; type: cell membranes; how it was run: as §1
Adenosine receptor A1 [4] = target: T2, Adenosine receptor A1 (Rattus norvegicus, UniProt P25099)
T2 sequence (P25099 whole entry): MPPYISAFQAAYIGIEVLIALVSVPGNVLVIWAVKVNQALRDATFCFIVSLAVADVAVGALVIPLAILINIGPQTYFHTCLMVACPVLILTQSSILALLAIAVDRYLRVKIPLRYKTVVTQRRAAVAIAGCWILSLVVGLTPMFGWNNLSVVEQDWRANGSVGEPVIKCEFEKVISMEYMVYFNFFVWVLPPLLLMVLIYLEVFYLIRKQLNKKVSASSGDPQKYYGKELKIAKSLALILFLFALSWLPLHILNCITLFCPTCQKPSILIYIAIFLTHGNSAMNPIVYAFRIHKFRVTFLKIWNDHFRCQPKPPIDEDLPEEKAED

Adenosine receptor A1 [5] = target: T2, Adenosine receptor A1; experiment: Binding affinity to adenosine A1 receptor of rat brain membranes with 1 M NaCl by inhibition of [125-I]-IIIa binding

CCCn1c(=O)c2nc(-c3ccc(OCC(=O)O)cc3)[nH]c2n(CCc2ccc(N)c(I)c2)c1=O
Kd (Adenosine receptor A1 [1]): 29 nM | Ki (Adenosine A2 receptor): 5300 nM

Nc1ccc(CCn2c(=O)c3nc(-c4ccc(OCC(=O)O)cc4)[nH]c3n(CCc3ccc(N)cc3)c2=O)cc1
Kd (Adenosine receptor A1 [1]): 3590 nM | Ki (Adenosine A2 receptor): > 100000 nM

CCCn1c(=O)n(Cc2ccc(N=[N+]=[N-])c(I)c2)c(=O)c2[nH]c(-c3ccc(OCC(=O)O)cc3)nc21
Kd (Adenosine receptor A1 [2]): 960 nM | Ki (Adenosine A2 receptor): 5300 nM

CCCn1c(=O)c2nc(-c3ccc(OCC(=O)O)cc3)[nH]c2n(Cc2ccc(N=[N+]=[N-])c(I)c2)c1=O
Kd (Adenosine receptor A1 [3]): 55 nM | Ki (Adenosine A2 receptor): 2100 nM

CCCn1c(=O)n(CCc2ccc(N)c(I)c2)c(=O)c2[nH]c(-c3ccc(OCC(=O)O)cc3)nc21
Kd (Adenosine receptor A1 [1]): 3100 nM | Ki (Adenosine A2 receptor): 20000 nM

CCCn1c(=O)n(Cc2ccc(N)c(I)c2)c(=O)c2[nH]c(-c3ccc(OCC(=O)O)cc3)nc21
Kd (Adenosine receptor A1 [1]): 160 nM | Ki (Adenosine A2 receptor): 1800 nM

CCCn1c(=O)n(CCc2ccc(N)cc2)c(=O)c2[nH]c(-c3ccc(OCC(=O)O)cc3)nc21
Kd (Adenosine receptor A1 [1]): 2300 nM | Ki (Adenosine A2 receptor): 11500 nM

CCCn1c(=O)n(Cc2ccc(N)cc2)c(=O)c2[nH]c(-c3ccc(OCC(=O)O)cc3)nc21
IC50 (Adenosine receptor A1 [4]): 44 nM | IC50 (Adenosine receptor A1 [5]): 5.2 nM | Kd (Adenosine receptor A1 [1]): 44 nM | Ki (Adenosine A2 receptor): 23000 nM

CCCn1c(=O)c2nc(-c3ccc(OCC(=O)O)cc3)[nH]c2n(CCc2ccc(N=[N+]=[N-])c(I)c2)c1=O
Kd (Adenosine receptor A1 [1]): 24 nM | Ki (Adenosine A2 receptor): 5400 nM

CCCn1c(=O)c2[nH]c(-c3ccc(OCC(=O)O)cc3)nc2n(CCC)c1=O
Kd (Adenosine receptor A1 [2]): 17 nM

CCCn1c(=O)c2nc(-c3ccc(OCC(=O)O)cc3)[nH]c2n(Cc2ccc(N)cc2)c1=O
IC50 (Adenosine receptor A1 [4]): 64 nM | IC50 (Adenosine receptor A1 [5]): 3.4 nM | Kd (Adenosine receptor A1 [1]): 32 nM | Ki (Adenosine A2 receptor): 1000 nM

CCCn1c(=O)c2nc(-c3ccc(OCC(=O)O)cc3)[nH]c2n(CCc2ccc(N)cc2)c1=O
IC50 (Adenosine receptor A1 [4]): 37 nM | IC50 (Adenosine receptor A1 [5]): 3.4 nM | Kd (Adenosine receptor A1 [1]): 60 nM | Ki (Adenosine A2 receptor): 11500 nM

CCCn1c(=O)n(CCc2ccc(N=[N+]=[N-])c(I)c2)c(=O)c2[nH]c(-c3ccc(OCC(=O)O)cc3)nc21
Kd (Adenosine receptor A1 [2]): 2860 nM | Ki (Adenosine A2 receptor): 12300 nM

CCCn1c(=O)c2nc(-c3ccc(OCC(=O)O)cc3)[nH]c2n(Cc2ccc(N)c(I)c2)c1=O
IC50 (Adenosine receptor A1 [4]): 37 nM | IC50 (Adenosine receptor A1 [5]): 3 nM | Kd (Adenosine receptor A1 [1]): 37 nM | Ki (Adenosine A2 receptor): 700 nM
